Results from ChEMBL document CHEMBL1122115, “Antimalarials. 13. 5-Alkoxy analogues of 4-methylprimaquine” (1982).

Tests used:
Type in all cases: functional
[1] = tested on: Mus musculus; experiment: Antimalarial activity against Plasmodium berghei in mice (Mus musculus) at 20 mg/kg dose administered subcutaneously; cure and active at 1.25 mg/kg
Summary of the method: (§1)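 Primary mouse screen: groups of five mice infected with a lethal dose of P. berghei 3 days before drug administration. Drug given subcutaneously, routinely in sesame or peanut oil. Mean survival time compared with infected untreated controls; extension in survival time (ΔMST) taken as antimalarial activity.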

[2] = tested on: Plasmodium cynomolgi; experiment: Radio curative antimalarial activity against Plasmodium cynomolgi in rhesus monkey at 0.25 mg/kg (base/day) peroral dose; cured 1 of 4; settings: route oral
[3] = tested on: Mus musculus; experiment: Antimalarial activity against Plasmodium berghei in mice (Mus musculus) at 160 mg/kg dose administered subcutaneously; toxic; settings: route subcutaneous; summary of the method: as §1
[4] = tested on: Plasmodium cynomolgi; experiment: Radio curative antimalarial activity against Plasmodium cynomolgi in rhesus monkey at 0.75 mg/kg (base/day) peroral dose; cured 3 of 3; settings: route oral
[5] = tested on: Mus musculus; experiment: Antimalarial activity against Plasmodium berghei in mice (Mus musculus) at 640 mg/kg dose administered subcutaneously; toxic; settings: route subcutaneous; summary of the method: as §1
[6] = tested on: Mus musculus; experiment: Antimalarial activity against Plasmodium berghei in mice (Mus musculus) at 40 mg/kg dose administered subcutaneously; cure/1 toxic; settings: route subcutaneous; summary of the method: as §1
[7] = tested on: Mus musculus; experiment: Antimalarial activity against Plasmodium berghei in mice (Mus musculus) at 20 mg/kg dose administered subcutaneously; active; settings: route subcutaneous; summary of the method: as §1
[8] = tested on: Mus musculus; experiment: Antimalarial activity against Plasmodium berghei in mice (Mus musculus) at 40 mg/kg dose administered subcutaneously; toxic; settings: route subcutaneous; summary of the method: as §1
[9] = tested on: Plasmodium cynomolgi; experiment: Radio curative antimalarial activity against Plasmodium cynomolgi in rhesus monkey at 0.75 mg/kg (base/day) peroral dose; cured 0 of 3; settings: route oral
[10] = tested on: Mus musculus; experiment: Antimalarial activity against Plasmodium berghei in mice (Mus musculus) at 5 mg/kg dose administered subcutaneously; active; settings: route subcutaneous; summary of the method: as §1
[11] = tested on: Mus musculus; experiment: Antimalarial activity against Plasmodium berghei in mice (Mus musculus) at 10 mg/kg dose administered subcutaneously; active; settings: route subcutaneous; summary of the method: as §1
[12] = tested on: Plasmodium cynomolgi; experiment: Radio curative antimalarial activity against Plasmodium cynomolgi in rhesus monkey at 0.25 mg/kg (base/day) peroral dose; cured 0 of 3; settings: route oral
[13] = tested on: Mus musculus; experiment: Antimalarial activity against Plasmodium berghei in mice (Mus musculus) at 80 mg/kg dose administered subcutaneously; active; settings: route subcutaneous; summary of the method: as §1
[14] = tested on: Plasmodium cynomolgi; experiment: Radio curative antimalarial activity against Plasmodium cynomolgi in Rhesus monkey at 0.125 mg/kg(base/day) peroral dose; Cured 11 of 13; settings: route oral
[15] = tested on: Mus musculus; experiment: Antimalarial activity against Plasmodium berghei in mice (Mus musculus) at 320 mg/kg dose administered subcutaneously; active/4 toxic; settings: route subcutaneous; summary of the method: as §1
[16] = tested on: Mus musculus; experiment: Antimalarial activity against Plasmodium berghei in mice (Mus musculus) at 20 mg/kg dose administered subcutaneously; settings: route subcutaneous; summary of the method: as §1
[17] = tested on: Mus musculus; experiment: Antimalarial activity against Plasmodium berghei in mice (Mus musculus) at 160 mg/kg dose administered subcutaneously; active/1 toxic; settings: route subcutaneous; summary of the method: as §1
[18] = tested on: Mus musculus; experiment: Antimalarial activity against Plasmodium berghei in mice (Mus musculus) at 40 mg/kg dose administered subcutaneously; active; settings: route subcutaneous; summary of the method: as §1
[19] = tested on: Plasmodium cynomolgi; experiment: Radio curative antimalarial activity against Plasmodium cynomolgi in rhesus monkey at 0.0625 mg/kg(base/day) peroral dose; Cured 0 of 5; settings: route oral
[20] = tested on: Plasmodium cynomolgi; experiment: Radio curative antimalarial activity against Plasmodium cynomolgi in rhesus monkey at 0.25 mg/kg (base/day) peroral dose; cured 3 of 4; settings: route oral
[21] = tested on: Plasmodium cynomolgi; experiment: Radio curative antimalarial activity against Plasmodium cynomolgi in rhesus monkey at 0.5 mg/kg (base/day) peroral dose; cured 1 of 1; settings: route oral
[22] = tested on: Mus musculus; experiment: Antimalarial activity against Plasmodium berghei in mice (Mus musculus) at 160 mg/kg dose administered subcutaneously; settings: route subcutaneous; summary of the method: as §1
[23] = tested on: Mus musculus; experiment: Antimalarial activity against Plasmodium berghei in mice (Mus musculus) at 40 mg/kg dose administered subcutaneously; settings: route subcutaneous; summary of the method: as §1
[24] = tested on: Mus musculus; experiment: Antimalarial activity against Plasmodium berghei in mice (Mus musculus) at 640 mg/kg dose administered subcutaneously; settings: route subcutaneous; summary of the method: as §1
[25] = tested on: Mus musculus; experiment: Antimalarial activity against Plasmodium berghei in mice (Mus musculus) at 80 mg/kg dose administered subcutaneously; settings: route subcutaneous; summary of the method: as §1
[26] = tested on: Mus musculus; experiment: Antimalarial activity against Plasmodium berghei in mice (Mus musculus) at 160 mg/kg dose administered subcutaneously; active; settings: route subcutaneous; summary of the method: as §1
[27] = tested on: Plasmodium cynomolgi; experiment: Radio curative antimalarial activity against Plasmodium cynomolgi in rhesus monkey at 0.75 mg/kg (base/day) peroral dose; cured 0 of 2; settings: route oral
[28] = tested on: Mus musculus; experiment: Antimalarial activity against Plasmodium berghei in mice (Mus musculus) at 320 mg/kg dose administered subcutaneously; active/3 toxic; settings: route subcutaneous; summary of the method: as §1
[29] = tested on: Plasmodium cynomolgi; experiment: Radio curative antimalarial activity against Plasmodium cynomolgi in rhesus monkey at 0.25 mg/kg (base/day) peroral dose; cured 0 of 2; settings: route oral
[30] = tested on: Mus musculus; experiment: Antimalarial activity against Plasmodium berghei in mice (Mus musculus) at 320 mg/kg dose administered subcutaneously; active; settings: route subcutaneous; summary of the method: as §1
[31] = tested on: Plasmodium cynomolgi; experiment: Radio curative antimalarial activity against Plasmodium cynomolgi in rhesus monkey at 0.5 mg/kg (base/day) peroral dose; cured 13 of 14; settings: route oral
[32] = tested on: Plasmodium cynomolgi; experiment: Radio curative antimalarial activity against Plasmodium cynomolgi in rhesus monkey at 0.75 mg/kg (base/day) peroral dose; cured 1 of 1; settings: route oral
[33] = tested on: Mus musculus; experiment: Antimalarial activity against Plasmodium berghei in mice (Mus musculus) at 640 mg/kg dose administered subcutaneously; cure/1toxic; settings: route subcutaneous; summary of the method: as §1
[34] = tested on: Plasmodium cynomolgi; experiment: Radio curative antimalarial activity against Plasmodium cynomolgi in rhesus monkey at 0.25 mg/kg (base/day) peroral dose; cured 8 of 14; settings: route oral
[35] = tested on: Plasmodium cynomolgi; experiment: Radio curative antimalarial activity against Plasmodium cynomolgi in rhesus monkey at 0.25 mg/kg (base/day) peroral dose; cured 4 of 4; settings: route oral
[36] = tested on: Plasmodium cynomolgi; experiment: Radio curative antimalarial activity against Plasmodium cynomolgi in Rhesus monkey at 0.0625 mg/kg(base/day) peroral dose; Cured 0 of 2; settings: route oral
[37] = tested on: Plasmodium cynomolgi; experiment: Radio curative antimalarial activity against Plasmodium cynomolgi in rhesus monkey at 0.75 mg/kg (base/day) peroral dose; cured 4 of 5; settings: route oral
[38] = tested on: Plasmodium cynomolgi; experiment: Radio curative antimalarial activity against Plasmodium cynomolgi in rhesus monkey at 0.125 mg/kg(base/day) peroral dose; Cured 6 of 10; settings: route oral
[39] = tested on: Mus musculus; experiment: Antimalarial activity against Plasmodium berghei in mice (Mus musculus) at 20 mg/kg dose administered subcutaneously; active/3 toxic; settings: route subcutaneous; summary of the method: as §1
[40] = tested on: Plasmodium cynomolgi; experiment: Radio curative antimalarial activity against Plasmodium cynomolgi in rhesus monkey at 0.25 mg/kg (base/day) peroral dose; cured 5 of 6; settings: route oral
[41] = tested on: Plasmodium cynomolgi; experiment: Radio curative antimalarial activity against Plasmodium cynomolgi in rhesus monkey at 0.75 mg/kg (base/day) peroral dose;cured 3 of 5; settings: route oral
[42] = tested on: Mus musculus; experiment: Antimalarial activity against Plasmodium berghei in mice (Mus musculus) at 40 mg/kg dose administered subcutaneously; active/3 toxic; settings: route subcutaneous; summary of the method: as §1
[43] = tested on: Plasmodium cynomolgi; experiment: Radio curative antimalarial activity against Plasmodium cynomolgi in rhesus monkey at 0.25 mg/kg (base/day) peroral dose; cured 2 of 4; settings: route oral
[44] = tested on: Plasmodium cynomolgi; experiment: Radio curative antimalarial activity against Plasmodium cynomolgi in rhesus monkey at 0.75 mg/kg (base/day) peroral dose; cured 4 of 4; settings: route oral
[45] = tested on: Mus musculus; experiment: Antimalarial activity against Plasmodium berghei in mice (Mus musculus) at 320 mg/kg dose administered subcutaneously; toxic; settings: route subcutaneous; summary of the method: as §1
[46] = tested on: Plasmodium cynomolgi; experiment: Radio curative antimalarial activity against Plasmodium cynomolgi in rhesus monkey at 0.5 mg/kg (base/day) peroral dose; cured 10 of 12; settings: route oral
[47] = tested on: Plasmodium cynomolgi; experiment: Radio curative antimalarial activity against Plasmodium cynomolgi in Rhesus monkey at 0.25 mg/kg (base/day) peroral dose; cured 0 of 3; settings: route oral
[48] = tested on: Mus musculus; experiment: Antimalarial activity against Plasmodium berghei in mice (Mus musculus) at 40 mg/kg dose administered subcutaneously; active/1 toxic; settings: route subcutaneous; summary of the method: as §1
[49] = tested on: Mus musculus; experiment: Antimalarial activity against Plasmodium berghei in mice (Mus musculus) at 20 mg/kg dose administered subcutaneously; active/1 toxic; settings: route subcutaneous; summary of the method: as §1
[50] = tested on: Plasmodium cynomolgi; experiment: Radio curative antimalarial activity against Plasmodium cynomolgi in rhesus monkey at 0.25 mg/kg (base/day) peroral dose; cured 2 of 2; settings: route oral

## COc1cc(NC(C)CCCCN)c2nccc(C)c2c1OC (stereo not given)
[1]
  Delta MST: 3 days
[2]
  Cured animals: 1
[3]
  Delta MST: 5 days
[4]
  Cured animals: 3
[5]
  Delta MST: 5 days
[6]
  number of mice cured: 1 mice

## Cc1ccnc2c(NC(C)CCCN)cc3c(c12)OCCO3 (stereo not given)
[7]
  Delta MST: 11.1 days
[8]
  number of mice died of toxicity: 5 mice
[3]
  Delta MST: 5 days
[5]
  Delta MST: 5 days
[9]
  Cured animals: 0
[10]
  Delta MST: 6.7 days
[11]
  Delta MST: 8.3 days
[12]
  Cured animals: 0

## COc1cc(NC(C)CCCN)c2nccc(C)c2c1OC (stereo not given)
[13]
  Delta MST: 8.9 days
[5]
  Delta MST: 5 days
[14]
  Cured animals: 11
[15]
  Delta MST: 11.9 days
[16]
  Delta MST: 5.7 days
[17]
  Delta MST: 9.9 days
[18]
  Delta MST: 7.1 days
[19]
  Cured animals: 0
[20]
  Cured animals: 3
[21]
  Cured animals: 1

## Cc1ccnc2c(NC(C)CCCN)cc3c(c12)OCO3 (stereo not given)
[22]
  Delta MST: 0.1 days
[23]
  Delta MST: 0.1 days
[24]
  Delta MST: 0.3 days

## COc1cc(NCCCC(C)N)c2ncccc2c1OC (stereo not given)
[25]
  Delta MST: 5.1 days
[26]
  Delta MST: 7.3 days
[23]
  Delta MST: 3.1 days
[27]
  Cured animals: 0
[5]
  Delta MST: 5 days
[28]
  Delta MST: 9.9 days
[16]
  Delta MST: 1.3 days
[29]
  Cured animals: 0

## CCC(CCCN)Nc1cc2c(c3c(C)ccnc13)OCO2 (stereo not given)
[22]
  Delta MST: 0.5 days
[23]
  Delta MST: 0.5 days
[24]
  Delta MST: 0.9 days
[9]
  Cured animals: 0
[12]
  Cured animals: 0

## COc1cc(NC(C)CCCN)c2nccc(C)c2c1 (stereo not given)
[30]
  Delta MST: 10.1 days
[25]
  Delta MST: 5.5 days
[31]
  Cured animals: 13
[26]
  Delta MST: 9.1 days
[23]
  Delta MST: 4.9 days
[32]
  Cured animals: 1
[16]
  Delta MST: 3.1 days
[33]
  Delta MST: 3 days
[34]
  Cured animals: 8

## CCC(CCCN)Nc1cc(OC)c(OC)c2c(C)ccnc12 (stereo not given)
[35]
  Cured animals: 4
[36]
  Cured animals: 0
[3]
  Delta MST: 5 days
[23]
  Delta MST: 0.1 days
[37]
  Cured animals: 4
[5]
  Delta MST: 5 days
[38]
  Cured animals: 6

## COc1cc(NCCCC(C)N)c2nccc(C)c2c1OC (stereo not given)
[39]
  Delta MST: 11.4 days
[40]
  Cured animals: 5
[8]
  number of mice died of toxicity: 5 mice
[3]
  Delta MST: 5 days
[5]
  Delta MST: 5 days
[21]
  Cured animals: 1

## COc1cc(NC(C)CCCN)c2nc(C)cc(C)c2c1OC (stereo not given)
[41]
  Cured animals: 3
[42]
  Delta MST: 6.3 days
[3]
  Delta MST: 5 days
[5]
  Delta MST: 5 days
[16]
  Delta MST: 4.9 days
[43]
  Cured animals: 2

## COc1cc(NC(C)CCCN)c2ncccc2c1 (stereo not given) [PRIMAQUINE]
[13]
  Delta MST: 9.4 days
[3]
  Delta MST: 2 days
[23]
  Delta MST: 5 days
[5]
  Delta MST: 5 days
[44]
  Cured animals: 4
[29]
  Cured animals: 0
[45]
  Delta MST: 5 days
[46]
  Cured animals: 10

## CCC(CCCN)Nc1cc2c(c3c(C)ccnc13)OCCO2 (stereo not given)
[7]
  Delta MST: 7.2 days
[3]
  Delta MST: 5 days
[5]
  Delta MST: 5 days
[9]
  Cured animals: 0
[47]
  Cured animals: 0
[10]
  Delta MST: 7.8 days
[11]
  Delta MST: 7.6 days
[18]
  Delta MST: 7.6 days

## COc1cc(NCCCCC(C)N)c2nccc(C)c2c1OC (stereo not given)
[3]
  Delta MST: 5 days
[4]
  Cured animals: 3
[5]
  Delta MST: 5 days
[48]
  Delta MST: 8.7 days
[49]
  Delta MST: 7.5 days
[50]
  Cured animals: 2
